Measured values collected from several papers.
Sample: plasma
Route: oral

Structure (SMILES) | test system | setting | Vd/F
CC(C)(Sc1ccncc1-c1ccc(C#N)c2ccccc12)C(=O)O | male human | 20 mg, single dose, fed, healthy volunteers | 531 L
C[C@@H](c1ccc2nccn2c1)n1nnc2ncc(-c3cnn(C)c3)nc21 | human | 600 mg | 506 L
N#CN1C[C@H](n2nc(-c3ccc(Oc4ccc(Cl)cn4)cc3)c(C(N)=O)c2N)CCC12CC2 | human | 600 mg, fasted | 1060 L
c1cnc2ccc(Nc3nc(NC4CC4)c4nc[nH]c4n3)cc2c1 | human | 400 mg/m², patients | 546 L
COc1cc(C(=O)NC2CCN(C)CC2)c(F)cc1Nc1ncc(C(F)(F)F)c(Oc2cccc3c2C(=O)N(C)C3)n1 | human | 100 mg, single dose, patients | 236 L
CCOc1cc2ncc(C#N)c(Nc3ccc(OCc4ccccn4)c(Cl)c3)c2cc1NC(=O)/C=C/[C@H]1CCCN1C | human | 80 mg, single dose | 4110 L
Cc1cc(Nc2cc(N3CCN(C)CC3)nc(/C=C/c3ccccc3)n2)n[nH]1 | human | 120 mg/m², patients | 2440 L
CO[C@H]1CC[C@H](N2C(=O)CNc3ncc(-c4ccc(C(C)(C)O)nc4)nc32)CC1 | human | 7.5 mg, patients | 235 L
CCOc1cc([C@@H](CS(C)(=O)=O)N2C(=O)c3cccc(NC(C)=O)c3C2=O)ccc1OC | human | 30 mg, single dose, healthy volunteers | 141 L
C=C(F)C(=O)N1CCN(c2nc(OC[C@@H]3CCCN3C)nc3c2CCN(c2cccc4cccc(Cl)c24)C3)C[C@@H]1CC#N | human | 600 mg, single dose, fasted | 527 L
COc1ccc([C@@H]2CN(C(=O)[C@@H](O)CO)C[C@@]2(C)[C@@H](C)O)cc1OC1CN(c2ccc(C)cn2)C1 | human | 40 mg, single dose, healthy volunteers | 77.7 L
C[C@@]1(c2cc(NC(=O)c3ccc(C#N)cn3)ccc2F)C=CSC(N)=N1 | human | 30 mg, single dose | 276 L
